# Screening data deposited in PubChem BioAssay by several laboratories.
# The list is not random: actives were taken first. Their share in the collection is about 11%.
# RORA act: activators of orphan receptor RORA, primary screen, cell-based, luminescence; Nuclear receptor ROR-alpha (Homo sapiens), P35398; CHO-K1 Gal4-RORA LBD luciferase reporter; percent increase over mock-subtracted basal signal; activation, % at 10 µM; 65,000 tested, 1.5% active;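 active = activation above the mean of all tested compounds plus 3 SD, cut at about 49% in these data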;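 also: 0% = DMSO-treated RORA cells and 100% = added signal equal to DMSO minus mock-transfected cells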
# M1 agonist: M1 muscarinic receptor agonists, primary screen, CHO-M1 cells, Fluo-4 calcium, agonist mode | Muscarinic acetylcholine receptor M1 | Fluo-4 calcium fluorescence; active compounds read high | B-score at 10 µM | 64,000 tested, 3% active;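 active = fluorescence rise, raw or as B-score row- and column-corrected plate score, outside the 99.7% band of its plate's samples, either direction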
# SF-1 act: activators of human SF-1, primary screen, cell-based, CHO-K1, Gal4-SF-1 LBD, luciferase luminescence. Steroidogenic factor 1 (Homo sapiens), Q13285. CHO-K1 Gal4-SF-1 LBD luciferase reporter; % increase over DMSO SF-1-specific signal. activation, % at 10 µM. 65,000 tested, 1.9% active;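 active = activation above the mean activation of all tested compounds plus 3 SD, cut at about 50% in these data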
# Target sequence (Q13285 whole entry, looked up, the tested form may be a part): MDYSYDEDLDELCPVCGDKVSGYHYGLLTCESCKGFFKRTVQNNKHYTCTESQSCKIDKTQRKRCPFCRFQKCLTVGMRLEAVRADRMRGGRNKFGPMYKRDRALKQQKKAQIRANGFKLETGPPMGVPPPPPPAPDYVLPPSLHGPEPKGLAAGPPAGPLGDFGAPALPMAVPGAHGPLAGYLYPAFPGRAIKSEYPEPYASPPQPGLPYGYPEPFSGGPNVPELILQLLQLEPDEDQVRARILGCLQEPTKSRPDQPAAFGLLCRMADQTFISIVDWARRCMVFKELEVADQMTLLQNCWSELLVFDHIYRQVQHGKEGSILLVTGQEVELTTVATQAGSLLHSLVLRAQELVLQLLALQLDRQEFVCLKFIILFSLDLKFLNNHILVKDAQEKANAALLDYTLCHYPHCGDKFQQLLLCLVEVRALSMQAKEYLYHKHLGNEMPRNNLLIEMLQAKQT
#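 Assay system: CHO-K1 cells co-transfected with Gal4 DBD–human SF-1 LBD, 5xGal4 luciferase reporter; doses: 10 µM only; incubation: 20 h compound exposure at 37 °C after 1 h cell settling; signal: luciferase light emission; evaluation: percent activation versus DMSO; repeats: one test per compound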
# mHtt clearance: clearance of mutant huntingtin inclusions, primary screen, imaging, HeLa Exon1htt(103Q)mCFP, confocal imaging. aggregate imaging; zero = plate's median compound well. inhibition, % at 1.5 µM. 47,000 tested, 0.42% active;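 active = inhibition of aggregate fluorescence above about 70%, also judged a hit by eye on the cell image, limit read from the data, passing the limit was not always enough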;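 also: cells exposed to compound for three days before fixation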
# D1 allo mod: D1 CRE-luciferase signal change, two-sided – cell-based, HEK293 D1, dopamine EC30, D1 allosteric modulator project, primary screen. D(1A) dopamine receptor (Homo sapiens), P21728. dopamine EC30 potentiation; actives deviate in either direction. B-score at 10 µM. 58,000 tested, 5.9% active. AID 641, 2007;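 active = luminescence count or its row- and column-corrected plate score outside the 99.7% band of the plate's sample wells, on either side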
# M1 antag: antagonists of rat M1 muscarinic receptor. CHO-M1 cells, Fluo-4 calcium, ACh EC80 antagonist mode; active compounds read low. B-score at 10 µM. 64,000 tested, 3.4% active. Muscarinic acetylcholine receptor M1 (Rattus norvegicus), P08482. AID 628, 2007;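 active = calcium fluorescence response, raw or row-and-column corrected B-score, differing from the plate sample mean either way at a set confidence level, mostly lower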
# M1 antag conf: rat M1 muscarinic receptor antagonists, confirmation, CHO cells, Fluo-4 calcium, duplicate. calcium response (max-min fluorescence) at 10 µM. ACh EC80 antagonism; active compounds read low. shares compounds with M1 antag. 1,700 tested, 43% active;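 active = calcium response below the same-plate mean of wells given acetylcholine alone at its 80%-effect dose, minus 3 SD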;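 also: raw fluorescence intensity difference in arbitrary instrument units and not normalized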
# mGluR4 antag: human mGluR4 response to M1 antagonist hits, M1 allosteric modulator project, cell-based, antagonist mode, secondary assay 1 | shares compounds with M1 antag | CHO-mGluR4 calcium flux, Fluo-4 fluorescence, glutamate EC80; active compounds read low | fluorescence response (max-min) at 10 µM | 1,700 tested, 0.9% active;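 active = fluorescence response below the plate's average for near-maximal glutamate wells, less 3 SD of those wells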;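 also: raw unnormalized fluorescence span taken in the window right after glutamate addition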
# * = called active by the depositor; / = no result shown.
SMILES,RORA act,M1 agonist,SF-1 act,mHtt clearance,D1 allo mod,M1 antag,M1 antag conf,mGluR4 antag
CCCCOCCCNC(=O)c1c(-c2ccccc2)noc1C,-18.9,-0.528,-7.6,/,0.891,0.138,/,/
COc1ccc(N2C(=O)CSC23C(=O)N2CCCc4cccc3c42)cc1 (configuration not stated),12.7,-0.226,-1.8,-5.2,-0.254,-16.9*,28.3*,212
Cn1nnc2cc(C(=O)N3CCCCCC3)ccc21,-3.2,0.0612,8.4,16.6,-1.07,0.889,/,/
Cn1c(=O)n(C)c2cc(S(=O)(=O)NCc3ccccc3)ccc21,-14.0,-0.062,-4.5,/,0.522,-0.099,/,/
COC(=O)C(O)(CC(=O)Nc1cc(Cl)ccc1Cl)C(F)(F)F (configuration not stated),/,/,/,10.5,/,/,/,/
CCc1ccccc1OCCCCN1CCCC1,12.4,-0.672,17.6,/,-3.07*,-4.32*,517,272
O=C(Cn1ccc2ccccc2c1=O)N1CCN(Cc2ccc3c(c2)OCO3)CC1,8.1,0.0703,-0.9,9.9,0.667,-2.81*,570,181
CCOC(=O)c1oc2ccccc2c1NC(=O)COc1cccc(OC)c1,1.5,1.09,-4.3,-68.7,/,0.378,/,/
CCOC(=O)C1CCCN(Cc2nc(N)nc(Nc3ccc(OC)cc3)n2)C1 (configuration not stated),0.7,3.6,-7.1,/,-1.1,0.0193,/,/
Cc1ccccc1NC(=O)CN1C(=O)COc2ccc(Cl)cc21,-12.3,-1.26,-11.1,/,-1.53,-0.915,/,/
O=C(C1COc2ccccc2O1)N1CCOCC1 (configuration not stated),-13.6,-0.525,6.1,/,-1.3,0.55,/,/
CC1(C)CC(c2csc(N)n2)CCO1 (configuration not stated),-13.1,-0.919,-9.7,-7.1,0.185,-0.718,/,/
CCOc1ccc(C2=Nn3c(nnc3-c3cccnc3)SC2)cc1,-13.0,0.522,-19.6,/,/,0.0242,/,/
N#CC1=C(N)N2C(=C(C#N)C13CCN(Cc1ccccc1)CC3)Nc1ccccc12,19.1,-0.429,2.5,55.6,-0.177,-3.42*,405*,187
COc1ccc(C(CNC(=O)c2ccc(S(=O)(=O)N3CCOCC3)cc2)N2CCCCC2)cc1 (configuration not stated),-10.5,-0.688,14.6,-40.7,-0.213,-3.24*,576,186
CCn1c(SC(C)C(=O)OC)nnc1-c1c[nH]c2ccccc12 (configuration not stated),-8.8,-0.956,3.9,/,1.19,-0.473,/,/
CC(=O)OCc1c(COC(C)=O)[n+](=O)c2ccccc2n1[O-],-8.7,-0.0693,-6.5,/,/,-2.62*,634,267
Cc1cccc(NC(=O)C2CCN(S(=O)(=O)c3cccs3)CC2)n1,-4.2,-1.96,5.9,-10.3,/,-2.95*,637,270
Cc1nc2sc3c(c2c2nnc(SCC(=O)NCc4ccco4)n12)CCCC3,-10.2,-1.04,4.1,/,1.55,-2.74*,618,215
COc1ccc(N2CCN(C(CNC(=O)C3CCCCC3)c3cccnc3)CC2)cc1 (configuration not stated),-9.4,-1.31,15.6,/,-0.41,-2.88*,634,244
O=C(CN1CCN(Cc2ccc3c(c2)OCO3)CC1)N1CCc2[nH]c3ccc(F)cc3c2C1,15.2,-0.929,2.6,/,-1.82,-3.82*,477,210
O=C(OCCN1C(=O)c2ccccc2C1=O)c1cc(=O)[nH]c2ccccc12,-9.9,1.77,8.6,36.8,0.54,-0.871,/,/
Cc1cc(N2CCOCC2)nc2ccc(NC(=O)CCC(=O)N3CCCCC3)cc12,-14.5,-0.00119,20.4,-49.2,-0.16,-2.59*,524,170
Cc1ccc(NC(=O)CS(=O)CC(=O)NC2CCN(Cc3ccccc3)CC2)c(C)c1 (configuration not stated),11.8,0.206,-6.4,-15.6,/,-7.75*,645,241
OCCN1CCN(Cc2cccc(Oc3ccc(Cl)cc3)c2)CC1,-1.4,-1.05,-19.0,62.8,-0.745,-2.87*,378*,187
SMILES,RORA act,M1 agonist,SF-1 act,mHtt clearance,D1 allo mod,M1 antag,M1 antag conf,mGluR4 antag
O=C(OCC(=O)N1CCN(C(=O)c2ccco2)CC1)c1cc(-c2ccco2)nc2ccccc12,/,/,/,6.0,/,/,/,/
CC(CCc1ccccc1)NC(=O)C1CCN(S(=O)(=O)N2CCCCC2)CC1 (configuration not stated),-3.0,-0.111,17.5,3.8,0.803,-0.24,/,/
COc1ccc2oc(=O)c(C(=O)N3CCN(C45CC6CC(CC(C6)C4)C5)CC3)cc2c1,33.9,-0.0104,-3.7,/,-0.22,-3.03*,390,209
CCc1c(C(=O)NC2CCCC2)csc1C,-9.6,2.03,-14.0,-48.6,-0.942,-2.24*,653,190
CC(NC(=O)c1ccc(N(C)C)cc1)C(c1cccs1)N1CCN(C)CC1 (configuration not stated),-1.9,0.187,-2.8,/,-0.485,-3.93*,632,183
CC(C)NC(=O)CSc1nnc(-c2ccc(C(C)(C)C)cc2)n1C,-5.1,-0.25,9.5,26.8,-0.045,-0.109,/,/
Cc1ccc(C(O)c2nc3ccccc3n2C(C)C)cc1 (configuration not stated),7.2,0.0374,-1.7,-15.1,/,-0.575,/,/
CCn1c2ccccc2c2nnc(SCC(=O)c3ccccc3)nc21,10.3,/,-3.6,-52.5,/,/,/,/
CCn1c(SCc2ccccc2)nnc1-c1ccc(S(=O)(=O)N2CCCCC2)cc1,-20.8,0.305,-7.1,29.0,/,-2*,504,225
CCCN1CCN(C(=O)Cn2cccc2C(=O)c2ccccc2)CC1,-14.2,0.105,-6.3,-0.5,0.54,-0.112,/,/
NC(=O)C1CCN(C(c2ccccc2Cl)c2nnnn2Cc2ccc3c(c2)OCO3)CC1 (configuration not stated),9.5,-1.57,3.8,-25.6,0.579,-0.65,/,/
Cn1c(-c2ccc3c(c2)OCO3)cnc1NCc1cccc(Cl)c1,6.1,-1.2,-3.0,38.9,-1.76,-16.6*,109*,221
CCOC(=O)C1=C(C)N2C(=C(C#N)[C@@H]1c1ccc(C(=O)OC)cc1)SC[C@@]2(O)C(C)(C)C,15.9,-0.574,-9.0,18.1,/,-0.214,/,/
CC(NC(=O)Nc1nnc(C(F)(F)F)s1)(C(F)(F)F)C(F)(F)F,-94.5,4.07,-93.9,-4.2,-3.56,-1.26*,513*,290
COc1ccc(C2C3=C(CCCC3=O)Nc3nc4ccccc4n32)cc1OC (configuration not stated),5.2,0.387,-4.3,64.3,1.55,1.12,/,/
